Screening results from PubChem BioAssay.
TLR4 MyD88 comp: blocks binding of human TLR4 to MyD88 | O00206+Q99836 | HeLa CL3-4 TLR4/MyD88 BLA complementation, FRET ratio | inhibition, % at 8.4 µM | 200,000 tested, 0.18% active; in the data active = inhibition above about 25%;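 note: 0% = vehicle and 100% = reference inhibitor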
TLR9-MyD88 inh: blocks human TLR9 binding to MyD88 | Q9NR96+Q99836 | CHO BLA complementation TLR9-MyD88, CCF4 FRET ratio | inhibition, % at 4.98 µM | 340,000 tested, 0.21% active;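 active = inhibition above the mean over all tested compounds plus 3 SD, cut at about 21% in these data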;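 note: 0% = DMSO only wells and 100% = clavulanate BLA inhibitor control wells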
MT1-MMP act inh: blocks activation of human MT1-MMP; HT1080 RFP-PRO-GFP cells, GFP/RFP ratio fluorescence, overnight; percent of plate control window, DMSO zero; GFP/RFP ratio change, % at 20 µM; 360,000 tested, 0.061% active; AID 651647;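 active = GFP/RFP ratio change of at least 30% with cell ATP level not reduced by more than half and red fluorescence within 50% of control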
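Material – HT1080 RFP-PRO-GFP cells · Control set – DMSO wells and RFP-L50D-GFP cells · Incubation – overnight cell settling, then overnight compound exposure, 37 °C, 5% CO2 · Compound dosing – single-point 20 µM compound, 1% DMSO · Read-out – GFP/RFP fluorescence ratio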
NOD2-RIPK2 inh: blocks binding of human NOD2 to RIPK2. O43353. CHO BLA complementation NOD2-RIPK2, CCF4 ratio. AID 624267. 360,000 tested, 0.38% active. inhibition, % at 4.98 µM; in the data active = inhibition above about 21%;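 note: 0% = vehicle only and 100% = reference blocker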
SKN-1 inh: blocks SKN-1 activity in C. elegans; C. elegans VP596 Pgst-4::GFP/RFP ratio, acrylamide-induced, 24 h; inhibition, % at 21.8 µM; 360,000 tested, 0.49% active; AID 624304;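 active = interference check ratio from 0.5 to 1.5 plus GFP to RFP signal ratio inhibition reaching or exceeding a fixed threshold, cut at about 30% in these data, passing the limit was not always enough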
TLR4-MyD88 conf: TLR4-MyD88 interaction inhibition confirmed; shares compounds with TLR4 MyD88 comp; 350 tested, 50% active; AID 941; HeLa CL3-4 BLA complementation, CCF4 FRET ratio; inhibition, % at 8.4 µM;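 active = mean inhibition across three repeat runs above about 25% carried over from the earlier screen, limit read from the data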;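 note: plate controls were DMSO only for no effect and clavulanic acid blocking BLA at full dose for full effect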
BLA inh HeLa: inhibits beta-lactamase activity, counter-screen to TLR4-MyD88 binding inhibitors; HeLa BLA reporter, CCF4 FRET ratio; inhibition, % at 8.4 µM; shares compounds with TLR4 MyD88 comp; 350 tested, 63% active;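 active = mean inhibition over three repeats above about 26% taken from the earlier screen, limit read from the data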;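 note: HeLa cells stably expressing beta-lactamase reporter as counterscreen for TLR4-MyD88 inhibitors; 0% = DMSO and 100% = clavulanic acid full inhibition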
TLR9-MyD88 cf: TLR9-MyD88 interaction inhibition, confirmation; AID 540250; CHO TLR9/MyD88 BLA complementation, CCF4 FRET ratio; 680 tested, 51% active; inhibition, % at 4.98 µM; shares compounds with TLR9-MyD88 inh;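 active = mean inhibition across three repeats above about 21% taken from the earlier screen, limit read from the data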;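 note: blue over green emission ratio reports constitutive TLR9 MyD88 association via BLA complementation; 0% = DMSO vehicle wells and 100% = clavulanate BLA inhibitor wells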
Target sequence (Q9NR96 whole entry, looked up): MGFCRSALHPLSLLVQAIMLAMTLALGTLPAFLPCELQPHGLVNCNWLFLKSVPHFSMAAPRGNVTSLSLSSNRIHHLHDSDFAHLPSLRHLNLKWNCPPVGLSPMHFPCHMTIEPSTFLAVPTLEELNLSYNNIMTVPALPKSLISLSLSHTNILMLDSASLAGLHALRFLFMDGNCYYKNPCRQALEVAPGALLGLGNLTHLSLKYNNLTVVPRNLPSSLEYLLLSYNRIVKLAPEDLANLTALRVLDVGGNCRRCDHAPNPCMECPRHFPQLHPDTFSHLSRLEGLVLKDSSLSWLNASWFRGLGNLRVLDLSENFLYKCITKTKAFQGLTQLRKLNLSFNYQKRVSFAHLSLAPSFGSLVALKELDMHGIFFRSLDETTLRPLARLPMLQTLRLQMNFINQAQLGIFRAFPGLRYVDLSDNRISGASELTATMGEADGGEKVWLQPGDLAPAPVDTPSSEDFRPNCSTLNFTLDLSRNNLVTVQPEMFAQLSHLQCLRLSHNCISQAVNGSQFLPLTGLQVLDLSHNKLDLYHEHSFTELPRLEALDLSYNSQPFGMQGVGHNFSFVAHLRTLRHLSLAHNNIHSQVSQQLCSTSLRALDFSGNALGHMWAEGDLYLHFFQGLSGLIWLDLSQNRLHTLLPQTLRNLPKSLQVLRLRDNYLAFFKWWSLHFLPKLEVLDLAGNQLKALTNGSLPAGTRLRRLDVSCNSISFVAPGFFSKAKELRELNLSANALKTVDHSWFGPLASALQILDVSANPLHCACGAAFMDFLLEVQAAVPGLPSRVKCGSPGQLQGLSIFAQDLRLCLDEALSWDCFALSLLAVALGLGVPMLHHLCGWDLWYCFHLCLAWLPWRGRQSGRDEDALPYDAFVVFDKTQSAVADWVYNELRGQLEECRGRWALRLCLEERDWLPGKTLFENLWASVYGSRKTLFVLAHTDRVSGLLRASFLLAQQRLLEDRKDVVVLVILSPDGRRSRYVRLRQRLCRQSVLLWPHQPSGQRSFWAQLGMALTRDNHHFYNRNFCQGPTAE
BLA counter-1: beta-lactamase reporter inhibition, counter-screen artifact. shares compounds with TLR9-MyD88 inh. CHO-BLA cells, CCF4 FRET ratio, BLA reporter. inhibition, % at 4.98 µM. 680 tested, 7% active;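 active = mean inhibition above a 50% cutoff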;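 note: counterscreen of TLR9-MyD88 hits on CMV-driven BLA in CHO-K1 cells; 0% = DMSO alone and 100% = clavulanate blocking BLA; higher means less blue over green ratio so more BLA blockade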
TLR9 CHO cytotox: CHO cell toxicity counter-screen for TLR9-MyD88 inhibitors. shares compounds with TLR9-MyD88 inh. TLR9-MyD88 CHO cells cytotoxicity, luminescence. inhibition, % at 4.98 µM. 680 tested, 39% active; in the data active = inhibition above about 11%
NOD2 RIPK2 conf: confirmation of human NOD2-RIPK2 interaction inhibitors; shares compounds with NOD2-RIPK2 inh; 1,200 tested, 70% active; CHO cells, NOD2-RIPK2 BLA complementation, CCF4 FRET; inhibition, % at 4.98 µM;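 active = mean inhibition across replicates above a set limit taken from the earlier primary screen, cut at about 21% in these data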;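 note: 0% = DMSO-only wells and the high end = clavulanate BLA-blocked wells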
BLA counter-2: counter-screen for NOD2-RIPK2 interaction inhibitors: BLA reporter; shares compounds with NOD2-RIPK2 inh; CHO BLA reporter, CCF4 FRET ratio, counterscreen; 1,200 tested, 57% active; inhibition, % at 4.98 µM;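 active = mean inhibition above the low-control mean inhibition plus three low-control SD, cut at about 11% in these data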;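 note: 0% = DMSO only wells and 100% = clavulanate high control wells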
Numbers without * were called inactive; · = not tested or not shown. Most compounds without a hit are left out; they make up all but 0.99% or so of the library.

SMILES	TLR4 MyD88 comp	TLR9-MyD88 inh	MT1-MMP act inh	NOD2-RIPK2 inh	SKN-1 inh	TLR4-MyD88 conf	BLA inh HeLa	TLR9-MyD88 cf	BLA counter-1	TLR9 CHO cytotox	NOD2 RIPK2 conf	BLA counter-2
O=[N+]([O-])c1ccc(N/N=C/c2c[nH]c3ccccc23)cc1	40*	44*	-106	36*	8	28*	53*	29*	24	9	46*	47*
CC(=O)Nc1ccc(C(=O)NCC2CCCCC2)cc1	·	5	0	2	2	·	·	·	·	·	·	·
Cc1[nH]c2ccccc2c1/C=C/C(=O)c1ccccc1	27*	40*	-28	44*	13	27*	49*	21	22	1	43*	49*
Cc1cc(C)c(S(=O)(=O)NCc2nc3nc(C)cc(C)n3n2)c(C)c1	·	2	-1	2	2	·	·	·	·	·	·	·
CC1(C(=O)Nc2ccc3c(c2)OCCO3)CCC(=O)N1C1CCN(Cc2ccccc2)CC1 (stereo not drawn)	·	·	3	-1	3	·	·	·	·	·	·	·
Cc1ccc2nc(/C(C#N)=C\c3ccc([N+](=O)[O-])o3)[nH]c2c1	84*	24*	-74	27*	9	83*	96*	57*	70*	75*	86*	70*
CC(=O)c1sc2nc(-c3ccc(C)cc3)c3c(c2c1N)CCCC3	26*	51*	-7	36*	8	32*	61*	41*	46	9	57*	68*
CC(C)OC(=O)c1sc2nc(-c3ccccc3)ccc2c1N	49*	38*	-3	24*	4	48*	77*	42*	45	8	64*	73*
O=c1n(Cc2ccccc2)nc2n1-c1ccccc1SC2	·	1	2	-12	8	·	·	·	·	·	·	·
N#C/C(=C\c1cn(Cc2ccc(F)cc2)c2ccccc12)C(=O)NCc1ccco1	63*	78*	-1	31*	-2	73*	100*	·	·	·	82*	85*
CNC(=O)NC(=O)C(C)OC(=O)c1c2c(nc3ccccc13)/C(=C/c1cccs1)CC2 (stereo not drawn)	51*	51*	-15	56*	12	55*	85*	51*	63*	11*	72*	81*
O=C(/C=C/c1ccccc1)c1ccc(NC2=NCCCS2)cc1	-3	3	-4	13	12	·	·	·	·	·	·	·
CCN(CC)c1ccc(/C=C/C(=O)c2ccc(Br)cc2)cc1	55*	34*	-108	59*	18	53*	74*	39*	47	-5	78*	79*
CCC(=O)Nc1cc(OC)c(NC(=S)Nc2ccccc2CC)cc1OC	·	5	3	-5	3	·	·	·	·	·	·	·
COc1ccccc1NC(=O)c1ccc(-c2ccccc2[N+](=O)[O-])o1	-4	-6	0	-3	6	·	·	·	·	·	·	·
CCC(=O)c1ccc(/C=C/c2nc3ccccc3n2C)o1	50*	43*	-10	58*	13	47*	65*	31*	39	1	63*	64*
OC[C@@H]1CN(Cc2ccc(-c3ccccc3)cc2)C[C@H](n2cnc3c(N4CCOCC4)ncnc32)O1	·	·	-2	-10	11	·	·	·	·	·	·	·
Cc1c(OCC(=O)OC(C)(C)C)ccc2c3c(c(=O)oc12)CCC3	8	-8	0	-8	5	·	·	·	·	·	·	·
O=C1c2cccc3c([N+](=O)[O-])ccc(c23)C(=O)N1c1ccccn1	92*	81*	-241	90*	-25	91*	114*	65*	85*	99*	93*	87*
C/C(=N\Nc1ccc([N+](=O)[O-])cc1)c1ccc(O)cc1	38*	·	-8	29*	23	20	44*	·	·	·	42*	48*
CCN1CCN(c2ccc(NC(=O)c3ccc([N+](=O)[O-])o3)cc2Cl)CC1	30*	12	-4	31*	7	20	5	·	·	·	25*	16*
O=[N+]([O-])c1ccc(N/N=C/C=C/c2ccco2)cc1	·	40*	-75	55*	23	·	·	37*	39	-3	63*	68*
CCc1ccc2c(c1)C1(NN=C(c3cccc4ccccc34)S1)C(=O)N2 (stereo not drawn)	31*	27*	-5	30*	-8	3	28*	·	·	·	4	8
CC(NCc1ccccc1)C1COc2ccccc2O1 (stereo not drawn)	3	0	1	0	-4	·	·	·	·	·	·	·
COc1ccc(C(=O)c2sc3nc(-c4ccccc4)ccc3c2N)cc1	47*	40*	-46	50*	3	52*	86*	52*	53*	6	73*	79*
O=c1cc(C(F)(F)F)[nH]c2ccc(C(F)(F)F)cc12	·	-9	11	12	14	·	·	·	·	·	·	·
CN1CCCc2cc3c(C(F)(F)F)cc(=O)oc3nc21	39*	47*	-14	35*	-22	36*	66*	38*	45	7	69*	73*
O=C(CS(=O)(=O)c1ccc(Cl)cc1)N1CCN(c2ccccc2)CC1	·	-4	-2	8	8	·	·	·	·	·	·	·
O=Cc1s/c(=N\S(=O)(=O)c2ccccc2)n(CCCCl)c1Cl	30*	37*	12	85*	2	28*	2	42*	8	96*	96*	36*
